{"data": "Assay results gathered from unrelated publications", "target": "Histone deacetylase 8 (HDAC8, Homo sapiens, UniProt Q9BY41)", "read-out": "enzyme activity", "mode": "inhibitor", "Sequence (Q9BY41 1-377, as in one of the studies)": "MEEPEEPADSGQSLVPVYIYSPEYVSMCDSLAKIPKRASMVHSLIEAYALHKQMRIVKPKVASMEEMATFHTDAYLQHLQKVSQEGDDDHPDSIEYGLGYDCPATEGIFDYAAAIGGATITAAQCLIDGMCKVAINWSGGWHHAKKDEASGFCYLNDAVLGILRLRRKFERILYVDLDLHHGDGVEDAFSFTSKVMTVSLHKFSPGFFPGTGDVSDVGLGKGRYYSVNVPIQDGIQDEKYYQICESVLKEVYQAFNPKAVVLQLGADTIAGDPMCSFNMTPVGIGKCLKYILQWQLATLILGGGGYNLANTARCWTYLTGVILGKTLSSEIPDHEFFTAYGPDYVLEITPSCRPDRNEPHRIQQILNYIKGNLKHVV"}
{"SMILES": "O=C(CCCCCCC(=O)N[c-]1cccc1)NO.[Fe+2].c1cc[cH-]c1", "technique": "fluorescence", "IC50": "1.36 µM"}
{"SMILES": "CCCON(Cc1ccc(C(=O)NO)cc1)C(=O)Nc1ccc(N(C)C)cc1", "technique": "fluorescence", "IC50": "4.46 µM"}
{"SMILES": "CCCC[C@H](NC(=O)[C@H](C)c1c(C)[nH]c2ccc(O)cc12)c1ncc(-c2cc3ccccc3nc2OC)[nH]1", "IC50": "> 45 µM"}
{"SMILES": "O=C(/C=C/c1ccc(O)c(O)c1)O[C@@H]1C[C@](O)(C(=O)O)C[C@@H](O)[C@H]1O", "IC50": "8.62 µM"}
{"SMILES": "CC(C)C[C@H]1CC(=O)N2CCC[C@H]2C(=O)N[C@@H](CCCCCC(=O)NO)C(=O)N[C@@H](Cc2c[nH]c3ccccc23)C(=O)N1", "IC50": "0.18 µM"}
{"SMILES": "O=c1c(O)c(-c2ccc(O)c(O)c2)oc2cc(O)cc(O)c12", "IC50": "7.72 µM"}
{"SMILES": "CCCON(Cc1ccc(C(=O)NO)cc1)C(=O)Nc1ccccc1", "technique": "fluorescence", "IC50": "4.64 µM"}
{"SMILES": "Nc1ccc(-c2ccncc2)cc1NC(=O)N1CCCC1", "IC50": "> 33.3 µM"}
